According to ChEMBL document CHEMBL1147883, “Design, synthesis, and biological evaluation of substituted-N-(thieno[2,3-b]pyridin-3-yl)-guanidines, N-(1H-pyrrolo[2,3-b]pyridin-3-yl)-guanidines, and N-(1H-indol-3-yl)-guanidines” (2007):

What was measured:
Format in all cases: functional, Rattus norvegicus
[1] = Insulinotropic activity in RIN5F cells assessed as stimulation of glucose-dependent insulin secretion per ug of protein at 0.1 uM
Method in brief: (§1)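 Seeded at 0.2×10^6 cells/well, grown overnight to 80% confluence. PBS wash, then 40 min preincubation in Krebs-Ringer Hepes buffer (1.1 mM glucose, 0.5% BSA, pH 7.4). Supernatant insulin measured by rat insulin ELISA and normalized to total protein (pg/µg/h). n = 3, mean ± SD.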

[2] = Insulinotropic activity in RIN5F cells assessed as stimulation of glucose-dependent insulin secretion per ug of protein at 1 uM; method in brief: as §1
[3] = Insulinotropic activity in RIN5F cells assessed as stimulation of glucose-dependent insulin secretion per microgram of protein at 10 uM; method in brief: as §1

SMILES: N=C(N)Nc1c[nH]c2ncc(Cl)cc12
- Activity [1]: 10.5 pg/h
- Activity [2]: 12.5 pg/h
- Activity [3]: 14.6 pg/h

SMILES: N=C(N)Nc1c(Cc2ccccc2)[nH]c2ncccc12
- Activity [1]: 10.9 pg/h
- Activity [2]: 12.6 pg/h
- Activity [3]: 14.9 pg/h

SMILES: N=C(N)Nc1c(-c2ccccc2)sc2ncc(Cl)cc12
- Activity [1]: 14.9 pg/h
- Activity [2]: 17.8 pg/h
- Activity [3]: 31.6 pg/h

SMILES: N=C(N)Nc1c[nH]c2ncccc12
- Activity [1]: 10.5 pg/h
- Activity [2]: 12.5 pg/h
- Activity [3]: 14.5 pg/h

SMILES: N=C(N)Nc1csc2ncccc12
- Activity [1]: 10.1 pg/h
- Activity [2]: 12.1 pg/h
- Activity [3]: 14.1 pg/h

SMILES: N=C(N)Nc1c(C2CCCCC2)[nH]c2ncc(Cl)cc12
- Activity [1]: 10.8 pg/h
- Activity [2]: 13.1 pg/h
- Activity [3]: 15.1 pg/h

SMILES: Cc1[nH]c2ccc(Cl)cc2c1NC(=N)N
- Activity [1]: 16.1 pg/h
- Activity [2]: 20.1 pg/h
- Activity [3]: 36 pg/h

SMILES: N=C(N)Nc1c(Cc2ccccc2)sc2ncccc12
- Activity [1]: 10.5 pg/h
- Activity [2]: 12.5 pg/h
- Activity [3]: 14.5 pg/h

SMILES: Cc1[nH]c2ncccc2c1NC(=N)N
- Activity [1]: 11.5 pg/h
- Activity [2]: 15.5 pg/h
- Activity [3]: 29.5 pg/h

SMILES: Cc1sc2ncccc2c1NC(=N)N
- Activity [1]: 11.1 pg/h
- Activity [2]: 15.1 pg/h
- Activity [3]: 29.1 pg/h

SMILES: CCc1sc2ncccc2c1NC(=N)N
- Activity [1]: 10.6 pg/h
- Activity [2]: 12.6 pg/h
- Activity [3]: 14.6 pg/h

SMILES: CCc1sc2ncc(Cl)cc2c1NC(=N)N
- Activity [1]: 14.8 pg/h
- Activity [2]: 17.8 pg/h
- Activity [3]: 31.5 pg/h

SMILES: N=C(N)Nc1c(Cc2ccccc2)[nH]c2ncc(Cl)cc12
- Activity [1]: 10.9 pg/h
- Activity [2]: 12.9 pg/h
- Activity [3]: 15 pg/h

SMILES: CCCCNC(=O)NS(=O)(=O)c1ccc(C)cc1 [TOLBUTAMIDE]
- Activity [1]: 19.9 pg/h
- Activity [2]: 27.1 pg/h

SMILES: Cc1[nH]c2ccc(Cl)cc2c1C1=NCCN1
- Activity [1]: 16.4 pg/h
- Activity [2]: 20.6 pg/h
- Activity [3]: 36.4 pg/h

SMILES: CCc1[nH]c2ccc(Cl)cc2c1NC(=N)N
- Activity [1]: 15.8 pg/h
- Activity [2]: 19.5 pg/h
- Activity [3]: 35.2 pg/h

SMILES: N=C(N)Nc1c(-c2ccccc2)sc2ncccc12
- Activity [1]: 11.1 pg/h
- Activity [2]: 15.1 pg/h
- Activity [3]: 27.9 pg/h

SMILES: N=C(N)Nc1c(Cc2ccccc2)[nH]c2ccc(Cl)cc12
- Activity [1]: 11.2 pg/h
- Activity [2]: 13.2 pg/h
- Activity [3]: 15.4 pg/h

SMILES: N=C(N)Nc1c(Cc2ccccc2)[nH]c2ccccc12
- Activity [1]: 11.1 pg/h
- Activity [2]: 13.1 pg/h
- Activity [3]: 15.1 pg/h

SMILES: CCc1[nH]c2ccccc2c1NC(=N)N
- Activity [1]: 11.1 pg/h
- Activity [2]: 13.4 pg/h
- Activity [3]: 16.1 pg/h

SMILES: Cc1sc2ncc(Cl)cc2c1NC(=N)N
- Activity [1]: 15.1 pg/h
- Activity [2]: 18.1 pg/h
- Activity [3]: 32.1 pg/h

SMILES: N=C(N)Nc1c(C2CCCCC2)sc2ncccc12
- Activity [1]: 10.1 pg/h
- Activity [2]: 12.1 pg/h
- Activity [3]: 14.1 pg/h

SMILES: N=C(N)Nc1c(-c2ccccc2)[nH]c2ncc(Cl)cc12
- Activity [1]: 15.2 pg/h
- Activity [2]: 18.1 pg/h
- Activity [3]: 33.1 pg/h

SMILES: N=C(N)Nc1c(C2CCCCC2)[nH]c2ccccc12
- Activity [1]: 10.9 pg/h
- Activity [2]: 13.1 pg/h
- Activity [3]: 15.1 pg/h

SMILES: CCc1[nH]c2ncccc2c1NC(=N)N
- Activity [1]: 10.8 pg/h
- Activity [2]: 13 pg/h
- Activity [3]: 15 pg/h

SMILES: N=C(N)Nc1c[nH]c2ccccc12
- Activity [1]: 10.9 pg/h
- Activity [2]: 13 pg/h
- Activity [3]: 15 pg/h

SMILES: N=C(N)Nc1c(-c2ccccc2)[nH]c2ncccc12
- Activity [1]: 11.5 pg/h
- Activity [2]: 15.5 pg/h
- Activity [3]: 28.5 pg/h

SMILES: N=C(N)Nc1c(-c2ccccc2)[nH]c2ccc(Cl)cc12
- Activity [1]: 15.9 pg/h
- Activity [2]: 19.5 pg/h
- Activity [3]: 35.5 pg/h

SMILES: N=C(N)Nc1c[nH]c2ccc(Cl)cc12
- Activity [1]: 11.1 pg/h
- Activity [2]: 13.2 pg/h
- Activity [3]: 15.5 pg/h

SMILES: CCc1[nH]c2ncc(Cl)cc2c1NC(=N)N
- Activity [1]: 15.1 pg/h
- Activity [2]: 18.1 pg/h
- Activity [3]: 33.1 pg/h

SMILES: N=C(N)Nc1c(C2CCCCC2)[nH]c2ccc(Cl)cc12
- Activity [1]: 11.2 pg/h
- Activity [2]: 13.2 pg/h
- Activity [3]: 15.9 pg/h

SMILES: N=C(N)Nc1csc2ncc(Cl)cc12
- Activity [1]: 10.2 pg/h
- Activity [2]: 12.2 pg/h
- Activity [3]: 14.2 pg/h

SMILES: N=C(N)Nc1c(Cc2ccccc2)sc2ncc(Cl)cc12
- Activity [1]: 10.6 pg/h
- Activity [2]: 12.6 pg/h
- Activity [3]: 14.5 pg/h

SMILES: N=C(N)Nc1c(-c2ccccc2)[nH]c2ccccc12
- Activity [1]: 12.1 pg/h
- Activity [2]: 16.1 pg/h
- Activity [3]: 29.1 pg/h

SMILES: N=C(N)Nc1c(C2CCCCC2)[nH]c2ncccc12
- Activity [1]: 10.2 pg/h
- Activity [2]: 12.5 pg/h
- Activity [3]: 14.5 pg/h

SMILES: Cc1[nH]c2ccccc2c1NC(=N)N
- Activity [1]: 12.1 pg/h
- Activity [2]: 16.1 pg/h
- Activity [3]: 30.1 pg/h

SMILES: Cc1[nH]c2ncc(Cl)cc2c1NC(=N)N
- Activity [1]: 15.5 pg/h
- Activity [2]: 19.1 pg/h
- Activity [3]: 35.1 pg/h

SMILES: N=C(N)Nc1c(C2CCCCC2)sc2ncc(Cl)cc12
- Activity [1]: 10.5 pg/h
- Activity [2]: 12.5 pg/h
- Activity [3]: 14.5 pg/h
